From ChEMBL document CHEMBL5244270, “Selective Inhibitors of G2019S-LRRK2 Kinase Activity” (J Med Chem, 2020)

Tests used:
[1] = biological target: T1, Leucine-rich repeat serine/threonine-protein kinase 2 (Homo sapiens, UniProt Q5S007); experiment: Inhibition of human wild type LRRK2 expressed in HEK293 cells assessed as reduction in pSer935 phosphorylation incubated for 2 hrs by HTRF analysis; format: cell-based
Outline: (§1)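 Stably transfected HEK293 cells expressing human WT or G2019S LRRK2 were seeded at 5K/well in DMEM with 1% serum on poly-D-lysine plates. Inhibitor in DMSO was added for 2 h at 37 °C. pS935 was detected by an HTRF kit. IC50 is the geometric mean of at least two independent experiments.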

[2] = biological target: T2, Leucine-rich repeat serine/threonine-protein kinase 2 (Homo sapiens, UniProt Q5S007, G2019S); experiment: Inhibition of human LRRK2 G2019S mutant expressed in HEK293 cells assessed as reduction in pS1292 phosphorylation incubated for 2 hrs by MSD analysis; format: cell-based
Outline: (§2)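 HEK293 cells stably expressing WT or G2019S LRRK2 (30−50K/well, DMEM with 1% serum) were treated for 2 h at 37 °C and lysed with phosphatase inhibitors. LRRK2 was captured on anti-LRRK2-coated MSD plates overnight at 4 °C. Detection used rabbit anti-pS1292 (1:400) and Sulfo-Tag anti-rabbit, with an electrochemiluminescence read-out. IC50 is the geometric mean of at least two independent experiments.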

[3] = organism: Homo sapiens; experiment: Selectivity ratio of IC50 for inhibition of human wild type LRRK2 expressed in HEK293 cells assessed as reduction in pS1292 phosphorylation to IC50 for inhibition of human LRRK2 G2019S mutant expressed in HEK293 cells assessed as reduction in pS1292 phosphorylation; format: cell-based; outline: as §2
[4] = organism: Homo sapiens; experiment: Selectivity ratio of IC50 for inhibition of N-terminal GST-fused human wild type LRRK2 to IC50 for inhibition of N-terminal GST-fused human […] mutant
Outline: (§3)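 Purified truncated LRRK2, WT or G2019S, at 2 nM nominal was preincubated with inhibitor for 15 min. LRRKtide (0.4 μM) and ATP (25 μM) were then added for 1 h. The reaction was stopped with 10 mM EDTA plus 2 nM Tb-anti-pLRRKtide antibody, and TR-FRET was read. IC50 is the geometric mean of at least two independent experiments.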

[5] = biological target: T1, Leucine-rich repeat serine/threonine-protein kinase 2; experiment: Inhibition of N-terminal GST-fused human wild type LRRK2 using fluorescein-labeled LRRKtide as substrate preincubated for 15 mins followed by substrate addition and measured after 1 hr by TR-FRET assay; outline: as §3
[6] = organism: Homo sapiens; experiment: Selectivity ratio of IC50 for inhibition of human wild type LRRK2 expressed in HEK293 cells to IC50 for inhibition of human LRRK2 G2019S mutant expressed in HEK293; format: cell-based
Outline: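 HEK293 cells stably expressing WT or G2019S LRRK2 (100 000/well, EMEM with 1% FBS) were dosed about 24 h after plating, for 2 h. They were lysed in 1% SDS Tris buffer with protease and phosphatase inhibitors, and lysates were heated at 65 °C for 10 min. pThr73-Rab10, total Rab10, pS935 and total LRRK2 were quantified by immunoblot. IC50 is the geometric mean of at least two independent experiments.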

[7] = biological target: T1, Leucine-rich repeat serine/threonine-protein kinase 2; experiment: Inhibition of human wild type LRRK2 expressed in HEK293 cells assessed as reduction in pS1292 phosphorylation incubated for 2 hrs by MSD analysis; format: cell-based; outline: as §2
[8] = biological target: T2, Leucine-rich repeat serine/threonine-protein kinase 2; experiment: Inhibition of N-terminal GST-fused human LRRK2 G2019S mutant using fluorescein-labeled LRRKtide as substrate preincubated for 15 mins followed by substrate addition and measured after 1 hr by TR-FRET assay; outline: as §3
[9] = biological target: T2, Leucine-rich repeat serine/threonine-protein kinase 2; experiment: Inhibition of human LRRK2 G2019S mutant expressed in HEK293 cells assessed as reduction in pSer935 phosphorylation incubated for 2 hrs by HTRF analysis; format: cell-based; outline: as §1

T1 sequence (Q5S007 whole entry): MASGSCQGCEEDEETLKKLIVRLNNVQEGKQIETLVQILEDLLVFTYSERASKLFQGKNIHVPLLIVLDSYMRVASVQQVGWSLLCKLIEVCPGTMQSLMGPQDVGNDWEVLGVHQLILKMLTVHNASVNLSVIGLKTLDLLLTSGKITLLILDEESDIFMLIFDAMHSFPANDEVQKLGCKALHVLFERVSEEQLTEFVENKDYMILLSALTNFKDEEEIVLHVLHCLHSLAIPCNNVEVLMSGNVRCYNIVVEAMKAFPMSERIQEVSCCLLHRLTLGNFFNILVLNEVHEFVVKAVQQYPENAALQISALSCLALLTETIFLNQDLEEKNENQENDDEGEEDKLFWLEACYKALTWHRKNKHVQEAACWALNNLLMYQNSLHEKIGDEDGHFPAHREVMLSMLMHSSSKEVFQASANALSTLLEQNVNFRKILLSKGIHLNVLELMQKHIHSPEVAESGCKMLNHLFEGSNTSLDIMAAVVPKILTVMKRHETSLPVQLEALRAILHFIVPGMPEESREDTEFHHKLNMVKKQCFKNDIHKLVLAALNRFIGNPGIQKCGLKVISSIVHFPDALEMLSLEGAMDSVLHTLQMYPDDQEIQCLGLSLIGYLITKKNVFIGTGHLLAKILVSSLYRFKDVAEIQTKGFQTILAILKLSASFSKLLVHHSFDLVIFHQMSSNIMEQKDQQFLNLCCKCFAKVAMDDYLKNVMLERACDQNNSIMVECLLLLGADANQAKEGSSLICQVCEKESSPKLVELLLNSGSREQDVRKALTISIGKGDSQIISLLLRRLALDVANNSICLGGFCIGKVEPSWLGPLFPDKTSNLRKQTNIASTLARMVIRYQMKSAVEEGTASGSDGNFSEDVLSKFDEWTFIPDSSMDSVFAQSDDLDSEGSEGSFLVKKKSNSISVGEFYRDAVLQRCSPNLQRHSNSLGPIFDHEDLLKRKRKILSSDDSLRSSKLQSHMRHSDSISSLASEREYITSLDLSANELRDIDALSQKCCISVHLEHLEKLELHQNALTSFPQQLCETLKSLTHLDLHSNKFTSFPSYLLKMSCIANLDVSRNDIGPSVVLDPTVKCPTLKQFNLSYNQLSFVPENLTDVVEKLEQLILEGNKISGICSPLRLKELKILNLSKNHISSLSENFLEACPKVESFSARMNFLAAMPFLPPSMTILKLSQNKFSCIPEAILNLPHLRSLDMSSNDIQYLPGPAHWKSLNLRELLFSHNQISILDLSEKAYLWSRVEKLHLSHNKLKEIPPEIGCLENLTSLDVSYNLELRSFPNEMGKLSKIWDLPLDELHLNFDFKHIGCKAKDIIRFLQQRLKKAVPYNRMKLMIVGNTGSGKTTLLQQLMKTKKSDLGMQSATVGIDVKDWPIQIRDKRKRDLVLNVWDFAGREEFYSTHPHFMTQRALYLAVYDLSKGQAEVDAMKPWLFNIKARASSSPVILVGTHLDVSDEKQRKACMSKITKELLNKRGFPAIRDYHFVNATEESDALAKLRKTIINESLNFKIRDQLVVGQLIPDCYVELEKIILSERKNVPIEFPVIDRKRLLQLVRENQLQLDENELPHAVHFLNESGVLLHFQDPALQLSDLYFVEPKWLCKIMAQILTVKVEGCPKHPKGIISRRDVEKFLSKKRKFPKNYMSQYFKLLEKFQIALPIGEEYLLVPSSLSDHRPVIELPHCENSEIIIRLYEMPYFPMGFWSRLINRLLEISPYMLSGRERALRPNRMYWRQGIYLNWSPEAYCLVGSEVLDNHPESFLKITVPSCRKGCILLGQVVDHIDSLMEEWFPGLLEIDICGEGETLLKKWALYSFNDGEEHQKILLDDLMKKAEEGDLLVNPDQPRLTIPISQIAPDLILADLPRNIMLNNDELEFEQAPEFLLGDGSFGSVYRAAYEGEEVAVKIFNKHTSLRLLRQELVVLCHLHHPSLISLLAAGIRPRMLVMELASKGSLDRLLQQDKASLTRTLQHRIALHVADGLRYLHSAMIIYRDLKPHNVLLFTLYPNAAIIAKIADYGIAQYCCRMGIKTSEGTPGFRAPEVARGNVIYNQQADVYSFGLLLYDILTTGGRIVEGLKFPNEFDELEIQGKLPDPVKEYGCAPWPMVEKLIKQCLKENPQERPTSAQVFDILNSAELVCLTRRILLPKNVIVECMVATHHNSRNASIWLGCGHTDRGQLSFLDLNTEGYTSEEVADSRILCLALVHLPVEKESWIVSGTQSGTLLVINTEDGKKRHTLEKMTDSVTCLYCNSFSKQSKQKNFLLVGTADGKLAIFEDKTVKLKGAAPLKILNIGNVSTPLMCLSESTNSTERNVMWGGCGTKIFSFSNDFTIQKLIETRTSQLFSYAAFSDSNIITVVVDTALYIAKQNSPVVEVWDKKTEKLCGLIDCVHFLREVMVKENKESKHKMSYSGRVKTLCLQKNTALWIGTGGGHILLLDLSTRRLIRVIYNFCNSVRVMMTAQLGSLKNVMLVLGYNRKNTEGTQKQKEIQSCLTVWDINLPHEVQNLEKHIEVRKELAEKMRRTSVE
T2 sequence (Q5S007 whole entry G2019S): as the sequence (Q5S007 whole entry) above, with G2019S counted along it

SMILES | IC50 [1] [nM] | IC50 [2] [nM] | Ratio IC50 [3] | Ratio IC50 [4] | IC50 [5] [nM] | Ratio IC50 [6] | IC50 [7] [nM] | IC50 [8] [nM] | IC50 [9] [nM]
CC1=C(C(=O)Nc2ccc3[nH]nc(-c4nc5ccccc5[nH]4)c3c2)Cn2nnnc2N1C | 3300 | 21 | 12 | > 2.6 | 0.53 | 157 | 242 | < 0.2 | 21
CC1=C(C(=O)Nc2ccc3c(c2)[nH]c(=O)n3C)[C@@H](C)n2nnnc2N1C |  |  |  |  | > 10000 |  |  | > 10000 | 
CC1=C(C(=O)Nc2ccc3[nH]ncc3c2)[C@H](C)n2nnnc2N1C |  |  |  | 3.2 | 302 |  |  | 94 | 
CC1=C(C(=O)Nc2ccc3[nH]ncc3c2)Cn2nnnc2N1C(=O)N(C)C |  |  |  | 17 | 888 |  |  | 53 | 
CC1=C(C(=O)Nc2ccn3cnc(C)c3c2)Cn2nnnc2N1C |  |  |  | > 7.4 | > 10000 |  |  | 1350 | 
CC1=C(C(=O)Nc2ccc3c(N)nccc3c2)[C@@H](C)n2nnnc2N1C |  |  |  | 48 | 581 |  |  | 12 | 
CC1=C(C(=O)Nc2ccc3[nH]c(=O)n(C)c3c2)[C@@H](C)n2nnnc2N1C |  |  |  | 49.7 | 2870 |  |  | 58 | 
CC1=C(C(=O)Nc2ccc3[nH]ncc3c2)Cn2nnnc2N1C |  |  |  | 16 | 509 |  |  | 32 | 
CC1=C(C(=O)Nc2ccc3[nH]ncc3c2)Cn2nnnc2N1CCN1CCOCC1 |  |  |  | 1.3 | 6130 |  |  | 4650 | 
CN1C=C(C(=O)Nc2ccc3[nH]ncc3c2)Cn2nnnc21 |  |  |  |  | > 10000 |  |  | > 10000 | 
CC1=C(C(=O)Nc2ccc3[nH]nc(-c4ccnc(N5CCOCC5)c4)c3c2)[C@@H](C)n2nnnc2N1C | 65 | 1.2 | 18 |  | < 0.2 | 27 | 20.9 | < 0.2 | 2.4
CC1=C(C(=O)Nc2ccc3[nH]nc(-c4ccc(S(N)(=O)=O)cc4)c3c2)Cn2nnnc2N1C |  |  |  | > 3.5 | 0.7 |  |  | < 0.2 | 
CC1=C(C(=O)N(C)c2ccc3[nH]ncc3c2)Cn2nnnc2N1C |  |  |  |  |  |  |  | > 10000 | 
CC1=C(C(=O)Nc2ccc3[nH]cnc3c2)Cn2nnnc2N1C |  |  |  |  | > 10000 |  |  | > 10000 | 
CC1=C(C(=O)Nc2ccc3[nH]nc(-c4ccnc(N5CCOCC5)c4)c3c2)Cn2nnnc2N1C | 377 | 9.2 | 8 |  | < 0.2 | 45 | 74.4 | < 0.2 | 8.3
CC1=C(C(=O)Nc2ccc3[nH]nc(-c4ccncc4)c3c2)[C@@H](C)n2nnnc2N1C | 1140 | 12.1 | 22 |  | < 0.2 | 78 | 272 | < 0.2 | 14.7
CC1=C(C(=O)Nc2ccc3c(c2)C(=O)NC3=O)[C@@H](C)n2nnnc2N1C |  |  |  | 52 | 2840 |  |  | 55 | 
CC1=C(C(=O)Nc2ccc3[nH]ncc3c2)Cn2nnnc2N1c1ccccc1 |  |  |  | 2.2 | 5.7 |  |  | 2.6 | 
CCC1=C(C(=O)Nc2ccc3[nH]ncc3c2)Cn2nnnc2N1C |  |  |  | 2.2 | 534 |  |  | 244 | 

SMILES | IC50 [1] [nM] | IC50 [2] [nM] | Ratio IC50 [3] | Ratio IC50 [4] | IC50 [5] [nM] | Ratio IC50 [6] | IC50 [7] [nM] | IC50 [8] [nM] | IC50 [9] [nM]
CC1=C(C(=O)Nc2ccc3[nH]ncc3c2)C(C)(C)n2nnnc2N1C |  |  |  | 108 | 1300 |  |  | 12 | 
CC1=C(C(=O)Nc2ccc3[nH]nc(-c4cc(N5CCOCC5)ncn4)c3c2)Cn2nnnc2N1C |  |  |  | 2.2 | 0.88 |  |  | 0.4 | 
CCCC(=O)Nc1n[nH]c2ccc(NC(=O)C3=C(C)N(C)c4nnnn4C3)cc12 |  |  |  | > 8.4 | > 10000 |  |  | 1190 | 
CC1=C(C(=O)Nc2ccc3cnc(C)n3c2)Cn2nnnc2N1C |  |  |  | > 3.2 | > 10000 |  |  | 3120 | 
CC1=C(C(=O)Nc2ccc3[nH]cc(C)c3c2)Cn2nnnc2N1C |  |  |  |  | > 10000 |  |  | > 10000 | 
CCN1C(C)=C(C(=O)Nc2ccc3[nH]ncc3c2)Cn2nnnc21 |  |  |  | 15 | 865 |  |  | 58 | 
CC1=C(C(=S)Nc2ccc3[nH]ncc3c2)Cn2nnnc2N1C |  |  |  | 15 |  |  |  | 15.3 | 
CC1=C(C(=O)Nc2ccc3c(c2)CNC3=O)[C@@H](C)n2nnnc2N1C |  |  |  | 53 | 1700 |  |  | 32 | 
CC(=O)N1C(C)=C(C(=O)Nc2ccc3[nH]ncc3c2)Cn2nnnc21 |  |  |  | 5 | 2540 |  |  | 513 | 
CC1=C(C(=O)Nc2ccc3[nH]nc(C)c3c2)C(C)(C)n2nnnc2N1C |  |  |  | 190 | 152 |  |  | 0.8 | 
CC1=C(C(=O)Nc2ccc3[nH]nc(NC(=O)c4ccccc4)c3c2)Cn2nnnc2N1C |  |  |  | 35 | 108 |  |  | 3 | 
CC1=C(C(=O)Nc2ccc3[nH]nc(-c4ccncc4)c3c2)Cn2nnnc2N1C |  |  |  | 20 | 9 |  |  | 0.44 | 
CC1=C(C(=O)Nc2ccc3[nH]nc(C)c3c2)Cn2nnnc2N1C |  |  |  | 12 | 121 |  |  | 10 | 
CC1=C(C(=O)Nc2ccc3[nH]nc(C(N)=O)c3c2)Cn2nnnc2N1C |  |  |  | 21 | 125 |  |  | 6 | 
CC1=C(C(=O)Nc2ccc3[nH]nc(C)c3c2)[C@H](C)n2nnnc2N1C |  |  |  | 24 | 1220 |  |  | 51 | 
CC1=C(C(=O)Nc2ccc3[nH]c(=O)[nH]c3c2)Cn2nnnc2N1C |  |  |  | > 36 | > 8600 |  |  | 240 | 
CC1=C(C(=O)Nc2ccc3[nH]nc(Br)c3c2)Cn2nnnc2N1C |  |  |  | 40 | 96 |  |  | 2.4 | 
CC1=C(C(=O)Nc2ccc3c(c2)CC(=O)N3)Cn2nnnc2N1C |  |  |  | > 1.6 | > 10000 |  |  | 6370 | 
CC1=C(C(=O)Nc2ccc3[nH]nc(-c4ccnc(N5CCOCC5)c4)c3c2)[C@H](C)n2nnnc2N1C |  |  |  | > 5 | 1 |  |  | < 0.2 | 
